Screens as filed in PubChem.
Only some compounds are listed: those with a hit (about 2% of all), similar ones and a draw of the others.
Tb hexokinase: blocks Trypanosoma brucei hexokinase 1 activity | AID 1430 | 220,000 tested, 0.11% active | recombinant TbHK1, G6PDH-coupled NADH A340 | inhibition, % at 10 µM;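 active means inhibition of 50% or more in the single-dose primary screen; inactive means inhibition below 50%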
Lipid droplet: modulators of hepatic lipid droplet formation | AML12 mouse hepatocytes, oleate lipid droplets, BODIPY imaging | inhibition, % at 6.5 µM | 240,000 tested, 0.4% active | AID 1656;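 active means lipid droplet intensity inhibited by at least 50%, with more than 500 cells counted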
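Assay system: AML12 mouse liver cells | Compound: 6.5 µM single-point dosing | Schedule: Overnight exposure | Technique: Fluorescence imaging, 20x objective, two fields per well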
RBBP9 inh: blocks human serine hydrolase RBBP9. AID 1515. inhibition, % at 7.94 µM. 220,000 tested, 0.2% active. recombinant RBBP9, FP-Rh probe fluorescence polarization;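 active means inhibition above the campaign mean of all tested compounds plus 3 SD, cut at about 14% in these data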;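 further: plate controls were DMSO wells with RBBP9 for no effect and wells lacking RBBP9 protein for full effect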
Target sequence (O75884 whole entry, looked up): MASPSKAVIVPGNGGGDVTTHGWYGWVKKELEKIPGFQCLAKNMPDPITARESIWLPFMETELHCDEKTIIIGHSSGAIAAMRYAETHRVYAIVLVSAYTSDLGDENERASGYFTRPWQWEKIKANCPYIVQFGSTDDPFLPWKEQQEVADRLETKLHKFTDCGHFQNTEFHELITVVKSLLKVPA
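Assay system: recombinant human RBBP9; Reagent: Serine-hydrolase probe FP-Rh, 375 nM pre-mixing; Doses: 7.94 µM single dose, 0.794% DMSO; Incubation: 30 min then 45 min, 25 °C; Detection: fluorescence polarization (mP), excitation 525 nm, emission 598 nm; Evaluation: percent inhibition from mP, scaled between DMSO and no-protein wells.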
TNF death inh: TNF-alpha cell death inhibition in Jurkat FADD-/- cells. Jurkat FADD-/- TNF necroptosis rescue, ATP luminescence, 24 h; 0 = TNF only, 100 = no-TNF cells. 220,000 tested, 0.068% active. AID 463075. activation (protection from cell death), % at 10 µM;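 active means activation, meaning protection from cell death, of at least 50% relative to plate controls; inactive means activation below 50%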;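 further: necroptosis triggered by 40 ng/mL TNF-alpha added together with compound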
PfM18AAP inh-1: PfM18AAP enzyme inhibition; recombinant PfM18AAP, H-Glu-NHMec fluorogenic cleavage; inhibition, % at 7.35 µM; 290,000 tested, 1.2% active; AID 1822;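 active means inhibition above the campaign mean inhibition over all tested compounds plus 3 SD, cut at about 28% in these data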;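 further: 0% = plate median of test compound wells and 100% = 2 mM ZnCl2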
zVAD death inh: blocks zVAD induced death of L929 cells. L929 zVAD necroptosis rescue, ATP luminescence, 24 h; with zVAD 60 µM. viability rescue, % at 10 µM. 220,000 tested, 0.38% active;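 active means activation, scaled between plate controls, above about 75%, limit read from the data; inactive means activation under that limit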;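 further: 0% = zVAD with DMSO and 100% = DMSO alone without zVAD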
PfM18AAP inh-2: confirmation of Plasmodium falciparum M18 aspartyl aminopeptidase inhibitors; shares compounds with PfM18AAP inh-1; recombinant PfM18AAP, H-Glu-NHMec fluorogenic cleavage; inhibition, % at 7.35 µM; 2,400 tested, 28% active; AID 2170;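 active means mean inhibition over replicate wells above the hit cutoff set for the earlier primary screen, cut at about 29% in these data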;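 further: 0% = median of test compound wells and 100% = 2 mM ZnCl2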
CTSL1 counter: Cathepsin L (human) inhibition, confirmation; shares compounds with PfM18AAP inh-1; purified cathepsin L1, Z-Leu-Arg-MCA fluorescence; inhibition, % at 5.96 µM; 2,400 tested, under 10 active; AID 2178;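 active means average inhibition across replicates above the hit cutoff set in the earlier primary screen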;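 further: 0% = median of test compound wells and 100% = Z-Phe-Ala-diazomethylketone 1 µM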
Target sequence (P07711 whole entry, looked up): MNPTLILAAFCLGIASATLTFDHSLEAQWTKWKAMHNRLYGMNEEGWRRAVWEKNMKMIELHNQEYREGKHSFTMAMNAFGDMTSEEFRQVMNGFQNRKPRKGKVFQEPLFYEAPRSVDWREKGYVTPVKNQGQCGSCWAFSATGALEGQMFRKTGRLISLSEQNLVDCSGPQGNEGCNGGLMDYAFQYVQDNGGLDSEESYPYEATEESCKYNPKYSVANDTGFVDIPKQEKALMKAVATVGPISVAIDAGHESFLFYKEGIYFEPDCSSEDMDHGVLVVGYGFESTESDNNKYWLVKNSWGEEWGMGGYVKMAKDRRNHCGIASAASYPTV
Numbers without * were called inactive; . = no result given.

SMILES	Tb hexokinase	Lipid droplet	RBBP9 inh	TNF death inh	PfM18AAP inh-1	zVAD death inh	PfM18AAP inh-2	CTSL1 counter
COc1ccccc1-n1cnc2cc(NCc3ccccn3)ccc21	-2.6	.	2.1	-4.4	2.1	0.6	.	.
C/C(=N\Nc1ccc(Cl)c(C(=O)O)c1)c1cccc([N+](=O)[O-])c1	2.1	0.0	2.1	-0.2	35.9*	-0.9	-1.3	4.7
COc1cc(/C=N/Nc2nc(=O)[nH]nc2C)ccc1O	-49.4	-1.0	-10.3	0.0	-1.0	1.6	.	.
O=C(Nn1cnnc1)c1ccccc1Cl	.	-7.9	.	.	55.4*	.	40.0*	-0.8
COc1cc(CC(=O)NCC(C)(C)N2CCOCC2)cc(OC)c1OC	.	-2.1	.	.	5.0	.	.	.
CCC(CC)c1nnc(NC(=O)Cc2cccs2)s1	1.0	9.6	3.9	0.0	39.5*	8.0	-33.0	1.5
Cn1c(=O)[nH]c(=O)c2c1[nH]c(=S)n2Cc1ccc(Cl)cc1	.	.	.	.	48.5*	.	16.0	2.9
O=C(/C=C/c1ccc2ccccc2n1)N1CCN(S(=O)(=O)c2ccc(F)cc2)CC1	-10.3	-12.6	-17.6	4.6	1.3	27.6	.	.
O=C(CSc1cccc2cccnc12)N/N=C/c1cccc(O)c1	2.3	2.9	-9.2	-2.5	10.6	2.2	.	.
O=c1c2ccccc2c(/C=N/c2ncn[nH]2)c(O)n1Cc1ccccc1	-9.9	.	-8.5	2.7	54.1*	1.9	-20.6	1.6
CC(C)c1cc2c(c(O)c1O)[C@@]13CCCC(C)(C)C1CC2OC3=O (stereo partly specified)	.	-7.9	.	.	67.5*	.	47.8*	-3.6
N#Cc1ccc(C(=O)Nn2cnnc2)cc1	.	4.9	.	.	45.0*	.	27.0	-3.1
CSc1nccc(Oc2ccc(C#N)cc2)n1	29.8	-4.3	-3.8	0.2	-5.3	0.1	.	.
O=C(NN1CCOCC1)c1ccc(Cl)c([N+](=O)[O-])c1	.	8.0	.	.	-3.4	.	.	.
COc1cccc(NC2SC(=O)N(c3ccccc3)C2=O)c1 (stereo unspecified)	4.8	5.3	-1.3	1.4	34.9*	-1.2	-52.7	-3.3
CCOc1ccc(CCNC(=O)COC(=O)c2ccco2)cc1OCC	-1.7	12.0	3.5	-0.2	-1.5	-0.8	.	.
CC(=O)Oc1ccc2c(=O)c(Oc3ccccc3)coc2c1OC(C)=O	34.5	-32.3	0.2	-2.1	32.7*	0.8	2.5	-0.4
O=C(O)CCCCCN1C(=O)C(O)=C(C(=O)/C=C/c2ccccc2)C1c1ccc2c(c1)OCO2 (stereo unspecified)	-20.2	3.4	-0.2	1.4	54.9*	0.2	-1.1	1.9
COc1ccc(C(=O)C2CCN(C(=O)Nc3ccc(C)cc3)CC2)cc1	.	32.1	.	.	3.3	.	.	.
CCC(/C=C1\Sc2ccc(OC)cc2N1CC)=C\c1sc2ccc(OC)cc2[n+]1CCCS(=O)(=O)[O-]	-8.5	-53.9	-63.5	-10.1	22.6	-1.6	.	.
O=C(c1ccc(OC2CCN(Cc3ccccn3)CC2)cc1)N1CCCCO1	-1.5	8.9	-2.3	0.6	-2.4	-0.3	.	.
Oc1cccc(/C=N/N=C/c2cccc(O)c2O)c1O	.	5.5	.	.	41.8*	.	7.1	-0.9
Cc1ccc(C(C(=O)NC(C)(C)C)N(Cc2cccs2)C(=O)c2csnn2)cc1 (stereo unspecified)	2.5	.	-3.8	-2.8	35.1*	-0.5	-53.3	0.5
CC1=C(C(=O)OC2CCCCC2)C(c2ccc(F)cc2)NC(=O)N1 (stereo unspecified)	.	-4.1	.	.	0.1	.	.	.
CCCCC(=O)N(Cc1ccc(F)cc1)C1CCS(=O)(=O)C1 (stereo unspecified)	-6.7	-20.4	3.0	5.7	-8.3	0.4	.	.
SMILES	Tb hexokinase	Lipid droplet	RBBP9 inh	TNF death inh	PfM18AAP inh-1	zVAD death inh	PfM18AAP inh-2	CTSL1 counter
BrC(=C\c1ccccc1)/C=N/Nc1ccc2nncn2n1	-42.5	-8.2	-7.8	-0.8	32.1*	0.4	-17.3	-1.5
COc1cccc(-c2nn(-c3ccccc3)cc2CN(C)C(C)c2ccon2)c1 (stereo unspecified)	1.3	9.8	-9.0	2.0	-5.8	1.2	.	.
Oc1c(Br)cc(/C=N/Nc2nncc3ccccc23)cc1Br	.	7.7	.	.	33.3*	.	10.5	4.3
CCNc1nc(NCC)nc(Nn2cnnc2)n1	-1.3	.	-15.5	1.8	31.9*	0.7	25.7	3.0
COc1cc(OC)c(-c2c3cc(O)c(=O)cc-3oc3cc(O)c(O)cc23)cc1OC	14.0	1.5	-169.0	-3.4	44.2*	1.7	26.5	-0.6
CCCCNC(=S)NNC(=O)c1csc(C)c1	3.0	5.9	1.2	0.9	20.5	-0.8	.	.
CC(C)Cc1ccccc1S(N)(=O)=O	.	-2.3	.	.	-8.2	.	.	.
N#Cc1ccccc1Sc1ccccc1C(=O)OCC(N)=O	-14.4	21.5	-2.1	-2.1	3.6	0.1	.	.
Cc1ccc(NC(=O)NNC(=O)c2cccs2)cc1	4.1	-24.4	-7.9	2.5	50.8*	1.6	27.0	2.6
Cc1ccc(N=Cc2cccc(O)c2O)c(C)c1	5.0	.	8.2	-11.8	34.4*	1.1	36.9*	-3.5
COc1cc(C(c2c(C)[nH][nH]c2=O)c2c(C)[nH][nH]c2=O)cc([N+](=O)[O-])c1O	-13.1	-10.2	-6.8	-1.3	26.8	2.0	.	.
Cc1cc(N2CCCC2)ccc1/C=N/n1cnnc1	-39.7	5.5	2.2	-0.9	32.0*	-0.8	3.0	1.7
CN1CCc2c1nc1ccccc1c2N (tested in a mixture with another compound)	.	17.3	.	.	-5.0	.	.	.
CSc1cccc(NC(=S)N(CCCN2CCCC2)Cc2cccn2Cc2ccc(Cl)cc2)c1	12.2	-18.8	2.0	-1.4	6.9	-0.1	.	.
O=C(Nn1cnnc1)c1cccc(S(=O)(=O)N2CCOCC2)c1	-6.1	5.0	-8.1	1.3	38.2*	3.2	32.9*	-0.5
Cn1c(=O)n(Cc2ccccc2Cl)c(=O)c2c1[nH]c(=S)n2C	.	-0.2	.	.	36.0*	.	-14.0	-4.9
